Data published in ChEMBL document CHEMBL5058577, “EUbOPEN Chemogenomics Library 2 (Multiplex)” (2022).

System: Fibroblast
Assay: Multiplex assay against human fibroblast
Format: toxicity, cell-based
Procedure, shortened: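 Cells stained live at seeding with Hoechst33342, BioTracker Green Microtubule Cytoskeleton Dye, MitoTracker Red and Annexin V Alexa Fluor 680 were imaged on a CQ1 microscope at 37°C and 5% CO2 after compound addition. Their classification by CellPathfinder machine-learning gating ran from Hoechst high-intensity objects versus normal cells, to healthy, pyknosed or fragmented nuclei among normal cells, to mitotic or apoptotic among pyknosed cells. Tubulin, mitochondrial-mass and membrane-permeability phenotypes are per cents of healthy-nucleus cells.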

[1] = 12 h, 1 µM, compound concentration 1 uM, replicate 1
[2] = 12 h, 1 µM, compound concentration 1 uM, replicate 2
[3] = 12 h, 10 µM, compound concentration 10 uM, replicate 1
[4] = 12 h, 10 µM, compound concentration 10 uM, replicate 2
[5] = 24 h, 1 µM, compound concentration 1 uM, replicate 1
[6] = 24 h, 1 µM, compound concentration 1 uM, replicate 2
[7] = 24 h, 10 µM, compound concentration 10 uM, replicate 1
[8] = 24 h, 10 µM, compound concentration 10 uM, replicate 2
[9] = 48 h, 1 µM, compound concentration 1 uM, replicate 1
[10] = 48 h, 1 µM, compound concentration 1 uM, replicate 2
[11] = 48 h, 10 µM, compound concentration 10 uM, replicate 1
[12] = 48 h, 10 µM, compound concentration 10 uM, replicate 2

O=C(Nc1cc(-c2ccccc2)nn1-c1ccccc1F)c1ccc([N+](=O)[O-])cc1
Population Apoptotic (%) [1]: 28%
Population Fragmented Nuclei (%) [1]: 17%
Population Healthy Nuclei (%) [1]: 71%
Population Hoechst High Intensity Objects (%) [1]: 2%
Population Membrane Permeable-Phenotype (%) [1]: 1%
Population Mitochondria Different-Phenotype (%) [1]: 1%
Population Mitotic Cells (%) [1]: 71%
Population Normal (%) [1]: 97%
Population Pyknosed Nuclei (%) [1]: 10%
Population Tubulin-Different-Phenotype (%) [1]: 22%
Total Cell Count [1]: 138
Population Apoptotic (%) [2]: 32%
Population Fragmented Nuclei (%) [2]: 19%
Population Healthy Nuclei (%) [2]: 55%
Population Hoechst High Intensity Objects (%) [2]: 8%
Population Membrane Permeable-Phenotype (%) [2]: 4%
Population Mitochondria Different-Phenotype (%) [2]: 9%
Population Mitotic Cells (%) [2]: 67%
Population Normal (%) [2]: 91%
Population Pyknosed Nuclei (%) [2]: 25%
Population Tubulin-Different-Phenotype (%) [2]: 53%
Total Cell Count [2]: 160
Population Apoptotic (%) [3]: 28%
Population Fragmented Nuclei (%) [3]: 10%
Population Healthy Nuclei (%) [3]: 66%
Population Hoechst High Intensity Objects (%) [3]: 2%
Population Membrane Permeable-Phenotype (%) [3]: 1%
Population Mitochondria Different-Phenotype (%) [3]: 4%
Population Mitotic Cells (%) [3]: 71%
Population Normal (%) [3]: 97%
Population Pyknosed Nuclei (%) [3]: 22%
Population Tubulin-Different-Phenotype (%) [3]: 48%
Total Cell Count [3]: 170
Population Apoptotic (%) [4]: 45%
Population Fragmented Nuclei (%) [4]: 25%
Population Healthy Nuclei (%) [4]: 47%
Population Hoechst High Intensity Objects (%) [4]: 6%
Population Membrane Permeable-Phenotype (%) [4]: 6%
Population Mitochondria Different-Phenotype (%) [4]: 3%
Population Mitotic Cells (%) [4]: 54%
Population Normal (%) [4]: 93%
Population Pyknosed Nuclei (%) [4]: 26%
Population Tubulin-Different-Phenotype (%) [4]: 77%
Total Cell Count [4]: 149
Population Apoptotic (%) [5]: 53%
Population Fragmented Nuclei (%) [5]: 16%
Population Healthy Nuclei (%) [5]: 74%
Population Hoechst High Intensity Objects (%) [5]: 2%
Population Membrane Permeable-Phenotype (%) [5]: 0%
Population Mitochondria Different-Phenotype (%) [5]: 0%
Population Mitotic Cells (%) [5]: 46%
Population Normal (%) [5]: 97%
Population Pyknosed Nuclei (%) [5]: 9%
Population Tubulin-Different-Phenotype (%) [5]: 18%
Total Cell Count [5]: 135
Population Apoptotic (%) [6]: 50%
Population Fragmented Nuclei (%) [6]: 25%
Population Healthy Nuclei (%) [6]: 53%
Population Hoechst High Intensity Objects (%) [6]: 7%
Population Membrane Permeable-Phenotype (%) [6]: 6%
Population Mitochondria Different-Phenotype (%) [6]: 2%
Population Mitotic Cells (%) [6]: 50%
Population Normal (%) [6]: 92%
Population Pyknosed Nuclei (%) [6]: 20%
Population Tubulin-Different-Phenotype (%) [6]: 52%
Total Cell Count [6]: 156
Population Apoptotic (%) [7]: 26%
Population Fragmented Nuclei (%) [7]: 7%
Population Healthy Nuclei (%) [7]: 76%
Population Hoechst High Intensity Objects (%) [7]: 4%
Population Membrane Permeable-Phenotype (%) [7]: 1%
Population Mitochondria Different-Phenotype (%) [7]: 7%
Population Mitotic Cells (%) [7]: 73%
Population Normal (%) [7]: 95%
Population Pyknosed Nuclei (%) [7]: 16%
Population Tubulin-Different-Phenotype (%) [7]: 49%
Total Cell Count [7]: 163
Population Apoptotic (%) [8]: 28%
Population Fragmented Nuclei (%) [8]: 28%
Population Healthy Nuclei (%) [8]: 53%
Population Hoechst High Intensity Objects (%) [8]: 6%
Population Membrane Permeable-Phenotype (%) [8]: 9%
Population Mitochondria Different-Phenotype (%) [8]: 1%
Population Mitotic Cells (%) [8]: 72%
Population Normal (%) [8]: 93%
Population Pyknosed Nuclei (%) [8]: 18%
Population Tubulin-Different-Phenotype (%) [8]: 69%
Total Cell Count [8]: 147
Population Apoptotic (%) [9]: 54%
Population Fragmented Nuclei (%) [9]: 23%
Population Healthy Nuclei (%) [9]: 67%
Population Hoechst High Intensity Objects (%) [9]: 7%
Population Membrane Permeable-Phenotype (%) [9]: 1%
Population Mitochondria Different-Phenotype (%) [9]: 0%
Population Mitotic Cells (%) [9]: 45%
Population Normal (%) [9]: 92%
Population Pyknosed Nuclei (%) [9]: 8%
Population Tubulin-Different-Phenotype (%) [9]: 18%
Total Cell Count [9]: 145
Population Apoptotic (%) [10]: 55%
Population Fragmented Nuclei (%) [10]: 30%
Population Healthy Nuclei (%) [10]: 53%
Population Membrane Permeable-Phenotype (%) [10]: 5%
Population Mitochondria Different-Phenotype (%) [10]: 4%
Population Mitotic Cells (%) [10]: 44%
Population Pyknosed Nuclei (%) [10]: 15%
Population Tubulin-Different-Phenotype (%) [10]: 54%
Total Cell Count [10]: 183
Population Apoptotic (%) [11]: 66%
Population Fragmented Nuclei (%) [11]: 16%
Population Healthy Nuclei (%) [11]: 70%
Population Hoechst High Intensity Objects (%) [11]: 7%
Population Membrane Permeable-Phenotype (%) [11]: 3%
Population Mitochondria Different-Phenotype (%) [11]: 3%
Population Mitotic Cells (%) [11]: 33%
Population Normal (%) [11]: 92%
Population Pyknosed Nuclei (%) [11]: 12%
Population Tubulin-Different-Phenotype (%) [11]: 55%
Total Cell Count [11]: 160
Population Apoptotic (%) [12]: 52%
Population Fragmented Nuclei (%) [12]: 31%
Population Healthy Nuclei (%) [12]: 54%
Population Hoechst High Intensity Objects (%) [12]: 5%
Population Membrane Permeable-Phenotype (%) [12]: 6%
Population Mitotic Cells (%) [12]: 47%
Population Normal (%) [12]: 94%
Population Pyknosed Nuclei (%) [12]: 14%
Population Tubulin-Different-Phenotype (%) [12]: 66%
Total Cell Count [12]: 153
